For data set [1], the system named is HUVEC. The experiment in a line: Radioprotective activity against 60Co gamma-irradiation-mediated cytotoxicity in HUVEC assessed as survival rate at 20 uM preincubated for 24 hrs followed by gamma-irradiation and measured after 4 days by MTS assay relative to control. Format: functional. Conditions: Homo sapiens, light or radiation study, read-out: Survival. In a few lines: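 HUVECs in RPMI-1640 with 10% FBS, seeded 4000 cells per mL. After 24 h, exposed to compound from a 100 mM DMSO stock (final 20 µM) for 24 h. Then ⁶⁰Co γ-irradiated at 8.0 Gy, 0.93 Gy min⁻¹, and cultured 4 days with medium changes. MTS added for 3 h at 37 °C and A492 read. Survival calculated relative to non-irradiated cells; mean of three independent experiments.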
(In general: Formazan colour is commonly taken as a measure of viable cells.)

The test system of data set [2] is HUVEC. The experiment in a line: Radioprotective activity against 60Co gamma-irradiation-mediated cytotoxicity in HUVEC assessed as increase in survival rate at 40 uM preincubated for 24 hrs followed by gamma-irradiation and measured after 4 days by MTS assay relative to control. Format: functional, cell-based. The following applies: Homo sapiens. In a few lines: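 HUVECs seeded at 4000 cells/mL in RPMI-1640 with 10% FBS. After 24 h, compound added at 40 µM (diluted from 100 mM DMSO stock) for 24 h, then 8.0 Gy 60Co γ at 0.93 Gy/min. Cells grown 4 days with medium changed every 2 days, then MTS for 3 h at 37 °C and A492 read. Survival = blank-corrected OD relative to unirradiated cells; mean of three experiments.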

The test system of data set [3] is HUVEC. Briefly: Cytotoxicity against HUVEC at 100 uM after 24 hrs by MTS assay. Format: cell-based. The following applies: human. An outline of the steps:
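HUVECs grown in RPMI-1640 with 10% FBS and penicillin/streptomycin, pH 7.2, 37 °C, 5% CO2, then trypsinized at 80% confluence. Compound exposure at 100 µM, with viability read by MTS tetrazolium assay.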

Data set [4] relates to HUVEC. Briefly: Radioprotective activity against 60Co gamma-irradiation-induced DNA damage in HUVEC after 24 hrs by comet assay. Type of data set: functional, cell-based. Conditions: Homo sapiens. An outline of the steps:
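HUVECs (RPMI-1640, 10% FBS) incubated with compound 24 h, then given 6.0 Gy 60Co γ at 0.93 Gy/min. At 24 h post-irradiation, cells (1 × 10^5/mL) were embedded in comet agarose and lysed 30 min at 4 °C. Alkaline unwinding (300 mM NaOH, 1 mM EDTA, pH > 13) ran 30 min, then electrophoresis at 1.0 V/cm, 20 min. Vista green stain; tail length (µm) of 50 comets/slide; three repeats.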

The subject of data set [5] is Mus musculus. Briefly: Radioprotective activity against 60Co gamma-irradiation-induced toxicity in C57/BL mouse assessed as survival rate at 300 mg/kg, ip administered 15 mins and 24 hrs prior to irradiation and measured over 30 days post irradiation (reference value: 50%). Format: functional. Conditions: light or radiation study.
The subject of data set [6] is Mus musculus. The experiment in a line: Radioprotective activity against 60Co gamma-irradiation-induced body weight loss in C57/BL mouse assessed as increase in body weight at 300 mg/kg, ip administered 15 mins and 24 hrs prior to irradiation and measured over 10 to 30 days post irradiation. Type of data set: functional, organism-based.
The test system of data set [7] is Mus musculus. Briefly: Radioprotective activity against 60Co gamma-irradiation-induced toxicity in C57/BL mouse assessed as survival rate at 300 mg/kg, sc administered 15 mins and 24 hrs prior to irradiation and measured over 30 days post irradiation (reference value: 50%). Format: functional. The following applies: light or radiation study.
Data set [8] relates to Mus musculus. Briefly: Radioprotective activity against 60Co gamma-irradiation-induced toxicity in C57/BL mouse assessed as survival rate at 5 mg/kg, ig administered 24 hrs prior to irradiation and measured over 30 days post irradiation (reference value: 50%). Type of data set: functional. Conditions: light or radiation study, po.

Each structure is given as a SMILES string. Activity calls are given as the source filed them. No cut-off for these calls is given here.

As for `O=S(=O)(Cc1ccc(Br)cc1)c1ccc2cc(Br)ccc2c1`, the viability at 20 µM with HUVEC [1] is 53.1%. Besides, in the data set on HUVEC [2], the outcome was Active. Also, in the data set with HUVEC [3], the Activity entry is reported as “Non-Toxic”.

Consider `[O-][S+](Cc1ccc(F)cc1)c1ccc2cc(Br)ccc2c1` (centres undefined), for which the viability at 20 µM with HUVEC [1] worked out at 77.2%. The result in the data set on HUVEC [2], in the data set on HUVEC [4] and with Mus musculus [6] was Active. Further, in the data set on HUVEC [3], the Activity result is reported as “Non-Toxic”. Further, the survival at 300 mg/kg with Mus musculus [5] was determined as 100%.

For `[O-][S+](Cc1ccc(Br)cc1)c1ccc2ccccc2c1` (centres undefined), the viability at 20 µM with HUVEC [1] is 59.3%. Further, in the data set with HUVEC [2], the result was Active. In addition, the Activity entry in the data set on HUVEC [3] was “Non-Toxic”.

For `[O-][S+](Cc1ccc(Cl)cc1)c1ccc2ccccc2c1` (centres undefined), the viability at 20 µM with HUVEC [1] was 57.2%. For the same compound, the result in the data set on HUVEC [2] was Active. The Activity result in the data set on HUVEC [3] was “Non-Toxic”.

As for `[O-][S+](Cc1ccccc1F)c1ccc2cc(Br)ccc2c1` (centres undefined), the viability at 20 µM in the data set with HUVEC [1] was 51.3%. In addition, the result in the data set on HUVEC [2] was Active. Also, the Activity entry in the data set with HUVEC [3] was “Non-Toxic”.

In the case of `O=C(O)c1ccc(/C=C/S(=O)(=O)Cc2ccc(Cl)cc2)cc1` [RECILISIB SODIUM], the viability at 20 µM in the data set on HUVEC [1] was 57.5%. Also, in the data set with HUVEC [2], the outcome was Active. For the same compound, the survival at 300 mg/kg in the data set with Mus musculus [7] amounted to 60%.

As for `[O-][S+](Cc1ccc(F)cc1)c1ccc2ccccc2c1` (centres undefined), the viability at 20 µM in the data set with HUVEC [1] turned out to be 52%. Further, in the data set with HUVEC [2], the outcome was Active. The Activity entry in the data set with HUVEC [3] is given as “Non-Toxic”.

For `C#C[C@]1(O)[C@H](O)C[C@H]2[C@@H]3CCc4cc(OC5CCCC5)ccc4[C@H]3CC[C@@]21C` [NYLESTRIOL], in the data set with Mus musculus [8], the survival at 5 mg/kg is 100%.

On to `O=S(=O)(Cc1ccccc1F)c1ccc2cc(Br)ccc2c1`, for which the viability at 20 µM in the data set with HUVEC [1] stood at 52.4%. Moreover, in the data set on HUVEC [2], the outcome was Active. The Activity entry in the data set on HUVEC [3] is reported as “Non-Toxic”.

`O=S(=O)(Cc1ccccc1Cl)c1ccc2cc(Br)ccc2c1`: the viability at 20 µM in the data set with HUVEC [1] turned out to be 56.7%. Also, the result with HUVEC [2] was Active. Further, the Activity entry in the data set on HUVEC [3] is on record as “Non-Toxic”.

Consider `[O-][S+](Cc1cccc(Cl)c1)c1ccc2cc(Br)ccc2c1` (centres undefined), for which the viability at 20 µM in the data set on HUVEC [1] was 55.1%. Also, in the data set with HUVEC [2], the result was Active. Besides, in the data set with HUVEC [3], the Activity result was “Non-Toxic”.

Source of the values: ChEMBL document CHEMBL4257481, “Synthesis and radioprotective effects of novel benzyl naphthyl sulfoxide (sulfone) derivatives transformed from Ex-RAD” (Medchemcomm, 2018).
